The values below come from ChEMBL document CHEMBL1153067, “Synthesis and optimization of 2-pyridin-3-yl-benzo[d][1,3]oxazin-4-one based inhibitors of human neutrophil elastase” (Bioorg Med Chem Lett, 2009).

SMILES strings stand for the structures.

One data set can be described thus: Chemical stability in 200 mM sodium borate buffer at pH 9.2. The format is physicochemical. The procedure, abridged: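 Alkaline hydrolysis followed by loss of the intact benzoxazinone ring absorbance maximum (340 nm 10 nm) in 200 mM sodium borate, pH 9.2, with 1% DMSO.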
Regarding `CCc1cc(OC)cc2nc(-c3cccnc3N3CCN(C)CC3)oc(=O)c12`, the half-life (as a rule, the time in which the quantity being followed falls by half) came to 4 h.
Turning to `CCc1cccc2nc(-c3cccnc3N3CCN(C)CC3)oc(=O)c12`, the half-life was 1.08 h.
`CCc1cc(OC)cc2nc(-c3cccnc3N3CCC(C(=O)O)CC3)oc(=O)c12` gave a half-life of 16.7 h.
Still for that read-out and setting: under `CCc1cc(N(C)C)cc2nc(-c3cccnc3N3CCN(C)CC3)oc(=O)c12` stands 122 h.
Same read-out and setting: under `CCc1cc(N(C)C)cc2nc(-c3cccnc3N3CCN(C4CCN(C)CC4)CC3)oc(=O)c12` stands 115 h; under `CCc1cc(OC)cc2nc(-c3cccnc3N3CCN(C4CCN(C)CC4)CC3)oc(=O)c12`, 23.3 h.
Still for that read-out and setting: under `CCc1cccc2nc(-c3cccnc3N3CCN(C4CCN(C)CC4)CC3)oc(=O)c12` stands 0.933 h; under `CCc1cccc2nc(-c3cccnc3N3CCC(C(=O)O)CC3)oc(=O)c12`, 1.48 h.

Another data set is described as follows: Stability in heparin treated rat plasma at 2 uM at 37 degC by electrospray ionization mass spectrometry. The class given is ADME, cell-free. Put shortly:
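Compounds at […] incubated at 37 °C in heparinized rat plasma. Plasma proteins precipitated with acetonitrile, then compound quantified by ESI-MS against an internal standard. t1/2 derived from a first-order rate constant fitted to concentration versus time.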
In turn, `CCc1cc(OC)cc2nc(-c3cccnc3N3CCN(C4CCCC4)CC3)oc(=O)c12` had a half-life at 2 µM of 1.5 h.
On to `CCc1cc(OC)cc2nc(-c3cccnc3N3CCN(CC(C)C)CC3)oc(=O)c12`, for which the half-life at 2 µM is 0.8 h. Compared with the last molecule, the half-life at 2 µM is about 1.9-fold lower.
The same measure, in the same setting: as for `CCc1cc(OC)cc2nc(-c3cccnc3N3CCN(C)CC3)oc(=O)c12`, the figure is 1.4 h.
Same read-out and setting: as for `CCc1cc(OC)cc2nc(-c3cccnc3N3CCN(CCN(C)C)CC3)oc(=O)c12`, the figure is 0.13 h; as for `CCc1cc(OC)cc2nc(-c3cccnc3N3CCN(CCO)CC3)oc(=O)c12`, 0.283 h.
`CCc1cc(OC)cc2nc(-c3cccnc3N3CCC(C(=O)O)CC3)oc(=O)c12` had a half-life at 2 µM of 1.35 h.
Consider `CCc1cc(OC)cc2nc(-c3cccnc3N3CCN(CCN4CCOCC4)CC3)oc(=O)c12`, for which the half-life at 2 µM was 0.317 h.
For `CCc1cc(OC)cc2nc(-c3cccnc3N3CCN(CCC#N)CC3)oc(=O)c12`, the half-life at 2 µM is 0.183 h. Against the preceding molecule, the half-life at 2 µM is about 1.7-fold lower.
As for `CCc1cc(OC)cc2nc(-c3cccnc3N3CCN(CC(=O)O)CC3)oc(=O)c12`, the half-life at 2 µM worked out at 4.5 h.
Turning to `CCc1cc(OC)cc2nc(-c3cccnc3N3CCC[C@@H](C(=O)O)C3)oc(=O)c12`, the half-life at 2 µM was 2.5 h.
Same read-out and setting: under `CCc1cc(OC)cc2nc(-c3cccnc3N3CCC[C@H](C(=O)O)C3)oc(=O)c12` stands 2.33 h; under `CCc1cc(OC)cc2nc(-c3cccnc3N3CCN(CC4CC4)CC3)oc(=O)c12`, 1.15 h; under `CCc1cc(OC)cc2nc(-c3cccnc3N3CCN(CCOC)CC3)oc(=O)c12`, 0.867 h.
Still for that read-out and setting: as for `CCCCN1CCN(c2ncccc2-c2nc3cc(OC)cc(CC)c3c(=O)o2)CC1`, the figure is 0.85 h.
